# Screening results from PubChem BioAssay.
# Shown are actives, neighbours in structure and some others; about 2.3% of the full set was active somewhere.
# TRPC4 inh = inhibitors of mouse TRPC4 channel, primary screen, Fluo4 calcium, HEK293 TRPC4beta/mu-opioid cells; DAMGO-evoked Fluo4 calcium flux; stronger effect = lower value; Short transient receptor potential channel 4 (Mus musculus), Q9QUQ5; 0.39% of 300,000 active; AID 2247, 2010; B-score at 10 µM;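 active = B-score over 3 SD under the library average, no early fluorescence shift, positive overall ratio signal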
# Target sequence (Q9QUQ5 whole entry, looked up): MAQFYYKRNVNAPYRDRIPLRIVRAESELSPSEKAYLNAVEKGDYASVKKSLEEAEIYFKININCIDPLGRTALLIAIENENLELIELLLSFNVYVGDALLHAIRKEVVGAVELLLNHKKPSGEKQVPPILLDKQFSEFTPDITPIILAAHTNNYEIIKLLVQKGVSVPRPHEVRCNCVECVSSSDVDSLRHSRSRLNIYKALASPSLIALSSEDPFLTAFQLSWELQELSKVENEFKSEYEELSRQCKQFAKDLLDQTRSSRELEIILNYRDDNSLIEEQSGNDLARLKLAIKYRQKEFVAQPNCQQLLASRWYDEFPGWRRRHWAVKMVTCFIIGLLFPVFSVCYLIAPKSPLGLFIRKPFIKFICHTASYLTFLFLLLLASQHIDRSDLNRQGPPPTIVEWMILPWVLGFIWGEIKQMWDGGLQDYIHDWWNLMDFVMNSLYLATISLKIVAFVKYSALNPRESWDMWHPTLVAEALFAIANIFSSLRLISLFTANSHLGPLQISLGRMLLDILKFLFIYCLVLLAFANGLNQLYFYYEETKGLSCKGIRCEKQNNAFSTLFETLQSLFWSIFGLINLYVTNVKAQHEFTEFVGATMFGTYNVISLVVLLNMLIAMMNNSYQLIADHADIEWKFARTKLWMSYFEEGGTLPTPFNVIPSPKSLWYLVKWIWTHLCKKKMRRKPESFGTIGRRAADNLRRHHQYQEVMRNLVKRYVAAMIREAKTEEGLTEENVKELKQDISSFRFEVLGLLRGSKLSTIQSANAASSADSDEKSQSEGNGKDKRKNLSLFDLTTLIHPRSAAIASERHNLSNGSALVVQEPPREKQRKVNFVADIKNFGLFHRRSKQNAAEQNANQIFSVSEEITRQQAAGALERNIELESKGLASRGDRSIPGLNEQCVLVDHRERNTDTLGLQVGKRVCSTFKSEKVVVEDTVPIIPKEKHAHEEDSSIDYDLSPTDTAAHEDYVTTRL
#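 Signal: kinetic Fluo4 fluorescence imaging of calcium influx. Material: stable TRPC4beta/mu-opioid receptor HEK293 cells. Probe or stimulus: DAMGO in two steps, submaximal then maximal.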
# TRPC4 act = activators of mouse TRPC4 channel, primary screen, Fluo4 calcium, HEK293 TRPC4beta/mu-opioid cells; Short transient receptor potential channel 4 (Mus musculus), Q9QUQ5; Fluo4 calcium fluorescence; stronger effect = higher value; B-score at 10 µM; 0.49% of 310,000 active;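 active = B-score above 5 SD of library B-scores, and initial fluorescence ratio not above library mean plus 5 SD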;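 note: positive B-score marks a calcium rise read as TRPC4 activation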
#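 Material: TRPC4beta and mu-opioid receptor HEK293 stable cells | Incubation: 45 min room-temperature Fluo4 loading, 110 s read | Detection: Kinetic Fluo4 calcium fluorescence | Measure: Integrated baseline-normalised fluorescence ratio, converted to per-well B score | Benchmarks: Low control buffer alone, high control maximal DAMGO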
# TRPC4 potent = positive allosteric modulators of TRPC4, primary screen, cell-based, mouse TRPC4beta, HEK293 mu-opioid, Fluo-4 calcium. AID 2227, 2009. Short transient receptor potential channel 4 (Mus musculus), Q9QUQ5. DAMGO EC20, Fluo-4 Ca2+ flux; stronger effect = higher value. B-score at 10 µM. 0.42% of 310,000 active;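 active = B-score of calcium response area above 5 SD of library B-scores, with initial fluorescence ratio within 5 SD of library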;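 note: B-score of integrated fluorescence ratio over time as area under calcium response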
# TRPC6 act = mouse TRPC6 channel activators, primary screen, cell-based, HEK293, membrane potential dye | HEK293-TRPC6 membrane potential dye fluorescence; stronger effect = higher value | B-score at 10 µM | 0.13% of 310,000 active;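 active = B-score of the integrated fluorescence ratio above library mean plus 3 SD, and starting fluorescence ratio within library mean plus 5 SD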;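 note: higher score means more depolarization so channel activation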
# TRPC6 inh = mouse TRPC6 channel inhibitors, primary screen, cell-based, HEK293, membrane potential dye; Short transient receptor potential channel 6 (Mus musculus), Q61143; ACh-evoked depolarization; stronger effect = lower value; B-score at 10 µM; 1.1% of 310,000 active; AID 2553, 2010;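 active = B-score under library mean minus 3 SD, initial fluorescence not abnormally high, positive integrated signal ratio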;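 note: B-score derived from integrated fluorescence ratio over the kinetic read; more negative B-score means stronger inhibition of depolarization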
# HEK293 TRPC6 ctr = parental HEK293 membrane potential modulation, confirmation, counter-screen for TRPC6 modulator project, cell-based. shares compounds with TRPC6 inh. membrane potential dye fluorescence. membrane potential signal change, % at 10 µM. 51% of 2,400 active. AID 488924, 2010;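 active = membrane potential signal moves up or down beyond 5 SD from buffer-only wells, on both duplicate plates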
# HEK293 MPD ctr 2 = second counter-screen for TRPC6 modulators: effect in parental HEK293 cells; shares compounds with TRPC6 inh; membrane potential dye fluorescence; after compound, maximal acetylcholine stimulation; inhibition, % at 10 µM; 14% of 2,400 active; AID 488926;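 active = membrane potential signal drops by more than 5 SD from the mean control signal, in both duplicate plates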;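 note: plate controls were acetylcholine ECmax control wells for no effect and buffer only wells for full effect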
# TRPC4 ctr mod = TRPC4 modulation by TRPC6 hit compounds, confirmation, selectivity assay for TRPC6 modulator project, cell-based, HEK293 TRPC4/mu-opioid, membrane potential dye, mouse | shares compounds with TRPC6 inh | membrane potential fluorescence | percent change from control (negative = decrease, positive = increase), % at 10 µM | 69% of 2,400 active | AID 488927, 2010;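 active = membrane potential signal moved up or down beyond 5 SD of buffer control wells, in both duplicate plates, actives on both sides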;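 note: plate controls were assay buffer wells for no effect and DAMGO maximal-effect wells for full effect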
# TRPC4/MOR inh 2 = second selectivity test of TRPC6 modulators against mouse TRPC4. shares compounds with TRPC6 inh. HEK293 TRPC4/mu-opioid, membrane potential dye fluorescence; stimulated with maximal-effect DAMGO. inhibition, % at 10 µM. 55% of 2,400 active. AID 488928;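 active = drop in membrane potential signal beyond 5 SD of the control wells in both duplicate plates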;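 note: TRPC4 counter screen for TRPC6 hits run under conditions tuned for TRPC6 not TRPC4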
# TRPC6 inh conf = mouse TRPC6 channel inhibitors, confirmation, HEK293 cells, membrane potential dye, duplicate; shares compounds with TRPC6 inh; ACh-evoked depolarization; inhibition, % at 10 µM; 43% of 3,300 active;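 active = fluorescence ratio falls more than 5 SD below the full-stimulation control mean, in both duplicate runs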;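 note: integrated fluorescence ratio of peak minus minimum over baseline after agonist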
# TRPC6 act confirm = mouse TRPC6 channel activators, confirmation, HEK293 cells, membrane potential dye, duplicate | shares compounds with TRPC6 inh | HEK293-TRPC6 membrane potential dye fluorescence, FDSS | activation, % at 10 µM | 11% of 2,800 active;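 active = ratio signal rise beyond 5 SD above unstimulated control wells' mean, seen in both duplicate runs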;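 note: plate controls were buffer EC0 wells for no effect and acetylcholine ECmax response for full effect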
# * = called active by the depositor; i = inactive; x = no result shown; + = active, no number.
SMILES,TRPC4 inh,TRPC4 act,TRPC4 potent,TRPC6 act,TRPC6 inh,HEK293 TRPC6 ctr,HEK293 MPD ctr 2,TRPC4 ctr mod,TRPC4/MOR inh 2,TRPC6 inh conf,TRPC6 act confirm
CCOC(=O)c1cnc2ccc(Cl)cc2c1NCCN(C)C,i,i,i,i,-6.5*,-104%*,i,-18%*,49%*,46%*,i
Clc1ccc(CN2C3=NCCCN3c3ccccc32)cc1,i,i,i,i,i,x,x,x,x,x,x
O=C(Nc1ccc(-n2cnnn2)cc1)c1cn2ccccc2n1,i,i,i,i,-5.1*,i,i,i,i,i,i
O=C(Cn1c(-c2ccccc2)c[n+]2ccsc12)c1ccc([N+](=O)[O-])cc1,-7*,50*,i,i,-5.3*,-198%*,i,35%*,90%*,i,i
N=c1c2c3c(sc2ncn1Cc1ccccc1)CCCC3,i,i,i,i,-6.5*,i,i,-12%*,39%*,i,i
CN(C)CCOC(c1ccccc1)c1ccccc1 (tested in a mixture with another compound),i,i,i,i,-5.2*,154%*,i,26%*,34%*,51%*,x
CC1CCN(C(=O)CN(c2ccc3c(c2)OCCO3)S(=O)(=O)c2ccccc2)CC1,i,i,i,i,i,x,x,x,x,x,x
CCCCN1CC[C@H]2C=CC[C@@H](C(=O)Nc3ccc(Cl)cc3Cl)[C@H]2C1=O,i,i,i,i,i,x,x,x,x,x,x
COC(=O)CC1C(=O)NC2CCCCC2N1C(=O)CCl (stereo not drawn),i,i,i,i,i,x,x,x,x,x,x
COc1ccc(/C=C(\C#N)C(=O)NCC(c2ccc(F)cc2)N2CCOCC2)cc1 (stereo not drawn),i,i,i,i,i,x,x,x,x,x,x
COc1ccc(C(=O)N/N=C/c2sc3ccccc3c2O)cc1,i,i,i,12*,i,+,+,112%*,40%*,x,198%*
CCOc1ccc(NC(=O)CN(C)C(=O)c2cn(-c3ccccc3)nc2-c2cccs2)cc1OCC,i,i,i,i,i,x,x,x,x,x,x
COc1ccc(C(=O)/C=C/c2cc(OC)c(O)c(OC)c2)c(F)c1,i,i,i,18*,i,288%*,i,54%*,i,i,108%*
Cc1cc(C)c2nc(N3CCN(C(=O)c4cccs4)CC3)sc2c1,i,i,i,i,-6.5*,i,i,i,i,i,i
COc1cccc(OC)c1C(=O)Nc1cccc2c1CCCC2,i,i,i,i,i,x,x,x,x,x,x
Cc1oc(-c2ccc(Cl)cc2)nc1CN1CCCC(C(=O)NCc2ccccn2)C1 (stereo not drawn),i,i,i,16*,-5.8*,160%*,i,18%*,72%*,64%*,144%*
CC[n+]1c(/C=C/c2ccc(OC)c(OC)c2)ccc2ccccc21,i,i,i,i,-8.1*,-214%*,i,-52%*,40%*,i,i
Cc1c(CN(C)C)c2c(n1C)C(=O)c1ccc(Br)cc1-2,i,i,i,i,-11*,-178%*,67%*,-32%*,59%*,66%*,i
Cc1onc(-c2c(F)cccc2Cl)c1C(=O)Nc1c(C)n(C)n(-c2ccccc2)c1=O,i,i,i,i,i,x,x,x,x,x,x
CCOC(=O)C1=C(C)N=c2s/c(=C/c3ccc(OCC(=O)O)cc3)c(=O)n2C1c1ccc(OC)cc1OC (stereo not drawn),i,i,i,16*,i,+,i,62%*,i,i,132%*
CN(C)c1ccc(N=C/C=C2\N(C)c3ccccc3C2(C)C)cc1,i,i,i,i,-6.6*,i,i,-16%*,53%*,58%*,i
CN(C)c1cc(-c2ccccc2)nc(N)n1,i,i,i,i,-6.5*,-72%*,i,-14%*,51%*,i,i
CCOC(=O)[C@@H]1[C@H]2COc3ccccc3[C@@H]2N2C(=O)N(c3ccc(OC)cc3)C(=O)[C@]12C,i,i,i,i,i,x,x,x,x,x,x
COCCCNC(=O)c1cc(C)nn1-c1ccccc1,i,i,i,i,i,x,x,x,x,x,x
O=C(NCC(c1ccco1)N1CCN(c2ccccc2F)CC1)C(=O)NC1CCCC1 (stereo not drawn),i,i,i,i,i,x,x,x,x,x,x
SMILES,TRPC4 inh,TRPC4 act,TRPC4 potent,TRPC6 act,TRPC6 inh,HEK293 TRPC6 ctr,HEK293 MPD ctr 2,TRPC4 ctr mod,TRPC4/MOR inh 2,TRPC6 inh conf,TRPC6 act confirm
C[C@H](NC(=O)C1CC(=O)N(c2ccc(F)cc2)C1)C(=O)N1CCCCC1 (stereo partly drawn),i,i,i,i,i,x,x,x,x,x,x
S=c1[nH]nc(-c2ccccc2Cl)n1/N=C/C=C/c1ccco1,i,i,i,i,-6*,i,i,i,i,44%*,i
Cc1c(OCC(=O)N2C[C@H]3C[C@@H](C2)c2cccc(=O)n2C3)ccc2c3c(c(=O)oc12)CCC3,i,i,i,i,i,x,x,x,x,x,x
c1ccc(-c2noc(CN3CCc4sccc4C3)n2)cc1,i,i,i,i,i,x,x,x,x,x,x
COc1cc(/C=N/Nc2nc3ccccc3[nH]2)ccc1O,i,i,i,i,i,x,x,x,x,x,x
CC(C)(C)C(=O)Nc1nnc(SCC(=O)NC2CCCC2)s1,i,i,i,i,i,x,x,x,x,x,x
CCOc1ccc(Br)cc1C(=O)N/N=C/c1c[nH]c2ccccc12,i,i,i,i,i,x,x,x,x,x,x
COc1cc([N+](=O)[O-])ccc1-c1ccc(/C=N/NC(=O)c2ccccc2O)o1,i,i,i,i,i,x,x,x,x,x,x
